Source: PubChem BioAssay (several laboratories)
H9c2 TAG inh – reduces triacylglycerol accumulation in H9c2 cells. AID 651582. Nile Red lipid (TAG) fluorescence; cells loaded with 200 µM oleic acid. 230,000 tested, 0.66% active. inhibition, % at 12.5 µM;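 active means pattern-corrected inhibition of lipid staining of at least 50% with the nuclear-stain viability signal not falling by more than 50%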
Lipid droplet – hepatic lipid droplet formation modulation; AML12 mouse hepatocytes, oleate lipid droplets, BODIPY imaging; inhibition, % at 6.5 µM; 240,000 tested, 0.4% active;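 active means lipid droplet intensity inhibited by at least 50%, with more than 500 cells counted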
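Assay system: AML12 mouse liver cells | Compound dosing: One dose, 6.5 µM compound | Read-out basis: Droplet intensity reduction, % inhibition | Measured by: Fluorescence imaging, 20x objective, two fields per well | Schedule: Overnight treatment with compound plus oleate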
Beta2AR agonist – human beta-2 adrenergic receptor agonism by FAP | P07550 | Am2.2-beta2AR cells, FAP receptor internalization, flow cytometry | response, % (concentration not given with the values) | 340,000 tested, 0.43% active;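 active means response above a set limit, near 3 SD of response in nonfluorescent compounds, cut at about 42% in these data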
NTR1 agonist – activates human neurotensin receptor 1 | AID 493036 | P30989 | activation, % at 20 µM | 330,000 tested, 0.17% active | NTR1-U2OS beta-arrestin-GFP spot imaging, agonist mode;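 active means activation at or above 40% of the spot to cytoplasm intensity ratio, with at least 20 cells analyzed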
Arrestin-AP2 inh – blocks beta-arrestin peptide binding to AP2 adaptin; FITC-arrestin peptide / GST-AP2 beads, flow cytometry; AP2 beta2 appendage carries R879A mutation; AID 504490; inhibition, % at 10 µM; 340,000 tested, 0.31% active;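 active means inhibition above a set limit, near 3 SD of compounds lacking own fluorescence, cut at about 54% in these data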
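Material – AP2 appendage R879A on GSH beads · Buffer or medium – PBS with 0.05% Tween 20 and 0.1% BSA · Probe or stimulus – fluorescein-tagged arrestin peptide at 50 nM final · Incubation – compound with beads 12 min RT, then probe 1 h RT · Detection – high-throughput flow cytometry of beads, ex 488, em 535 nm · Evaluation – percent response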
GRK2 inh – human GRK2 inhibition via aptamer displacement; P25098; inhibition of aptamer binding, % at 10 µM; AID 488847; bead flow cytometry, FAM-aptamer displacement from GRK2; 330,000 tested, 0.59% active;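 active means inhibition of aptamer binding above 40%, roughly 3 SD of noise, on plates passing a quality check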;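 further: median bead fluorescence of bound FAM aptamer so fluorescent compounds give negative values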
Target sequence (P25098 whole entry, looked up): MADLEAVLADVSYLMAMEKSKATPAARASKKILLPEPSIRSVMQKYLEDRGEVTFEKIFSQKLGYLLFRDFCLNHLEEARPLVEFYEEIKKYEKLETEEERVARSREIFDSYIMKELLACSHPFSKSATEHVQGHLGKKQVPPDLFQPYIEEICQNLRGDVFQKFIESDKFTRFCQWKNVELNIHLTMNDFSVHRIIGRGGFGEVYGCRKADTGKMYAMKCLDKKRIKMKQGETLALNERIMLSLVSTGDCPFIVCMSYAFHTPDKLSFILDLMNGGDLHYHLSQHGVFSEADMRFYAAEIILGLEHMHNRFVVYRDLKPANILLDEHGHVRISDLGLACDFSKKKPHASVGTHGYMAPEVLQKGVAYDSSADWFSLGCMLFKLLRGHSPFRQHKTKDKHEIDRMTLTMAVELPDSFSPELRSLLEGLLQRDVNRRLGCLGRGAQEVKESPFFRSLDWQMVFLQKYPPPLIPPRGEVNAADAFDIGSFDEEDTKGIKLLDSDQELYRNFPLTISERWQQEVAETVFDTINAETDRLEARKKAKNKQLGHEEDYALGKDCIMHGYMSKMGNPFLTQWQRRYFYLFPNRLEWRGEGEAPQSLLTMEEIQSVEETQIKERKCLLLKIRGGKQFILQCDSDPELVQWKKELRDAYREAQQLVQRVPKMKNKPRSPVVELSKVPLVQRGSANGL
GRK2 inh confirm – confirmation of human GRK2 inhibitors displacing RNA aptamer. shares compounds with GRK2 inh. AID 504451. 2,000 tested, 4% active. bead-bound GRK2, FAM-aptamer displacement, flow cytometry. aptamer displacement, % at 10 µM;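 active means aptamer displacement above 40%, near three times the noise of non-fluorescent compounds, on plates passing quality checks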;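 further: negative values mostly reflect intrinsic compound fluorescence rather than true enhancement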
Aptamer quench SP – counter-screen for GRK2 aptamer inhibitors: fluorescent aptamer quenchers; shares compounds with GRK2 inh; Carboxyfluorescein RNA aptamer on beads, flow cytometry quenching; hits give low values; fluorescence response (% of DMSO), % at 10 µM; 2,000 tested, under 10 active; AID 504580;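 active means compounds that quench the bead-bound fluorescent RNA probe, cutting fluorescence to under half of the solvent control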;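 further: counterscreen run without GRK2 so only probe quenching by compound is measured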
GRK2 confirm 2 – human GRK2 inhibition confirmation, cherry pick 2 | bead-bound GRK2, FAM-aptamer displacement, flow cytometry | shares compounds with GRK2 inh | inhibition of aptamer binding, % at 10 µM | 360 tested, under 10 active | AID 504782;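 active means inhibition of aptamer binding above 40%, about triple the noise seen with nonglowing compounds, on plates passing quality control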;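 further: negative values mostly come from compounds that fluoresce themselves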
FAM quench SP – counter-screen for GRK2 binding hits: quenchers of fluorescent RNA aptamer | shares compounds with GRK2 inh | carboxyfluorescein RNA aptamer beads, flow cytometry quenching; hits give low values | fluorescence response vs DMSO, % at 10 µM | 360 tested, under 10 active | AID 588494;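 active means response vs DMSO under 50%, meaning signal dropped by over half, treated as fluorescence quencher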;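 further: labelled aptamer on streptavidin beads without GRK2 as a quench counter-screen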
Each line names hits and unclear results; the compound was inactive in the other large screens (follow-up assays come after a bar, where shown). Most compounds without a hit are left out; they make up all but 2% or so of the library.

Cc1nnc(NC(=O)c2cc(S(=O)(=O)N3CCCCC3)ccc2Cl)s1	none
CC1CN(C(=O)CSc2nnc(NC(=O)NC(C)(C)C)s2)CC(C)O1 (configuration not stated)	none (no result: Lipid droplet)
CNC(=O)C(=O)Nc1ccc2c(c1)N(S(=O)(=O)c1cccs1)CCC2	none (no result: Lipid droplet)
O=C(CCl)Nc1ccccc1C(=O)NCc1ccccc1	none
CCCNC(=O)C(Cc1cccc(C#N)c1)NC(=O)c1ccc(C#N)cc1 (configuration not stated)	GRK2 inh 82 (no result: Lipid droplet) | GRK2 inh confirm inactive | Aptamer quench SP inactive
Cc1ccc(NC(=O)CC2S/C(=N/N=C3/NC(=O)CS3)NC2=O)cc1 (configuration not stated)	GRK2 inh 91 | GRK2 inh confirm inactive | Aptamer quench SP inactive
O=S(=O)(Nc1cccnc1)c1cccc(C(F)(F)F)c1	none (no result: H9c2 TAG inh)
Cc1ccc(Cn2c(SC3CCOC3=O)nc3ccccc3c2=O)cc1 (configuration not stated)	GRK2 inh 43 (no result: H9c2 TAG inh, Arrestin-AP2 inh) | GRK2 confirm 2 inactive | FAM quench SP inactive
CCOCC(=O)Nc1cccc(C(=O)OCC)c1	none
COc1ccc(Br)c(C(=O)OCC(=O)NC2CCCCCC2)c1	none (no result: Lipid droplet)
COc1cc(-c2ccc3c(=O)c4ccccc4n(C)c3c2)cc(OC)c1OC	none
CN(C)CCCn1cnc2c1c(=O)[nH]c(=O)n2Cc1ccccc1	GRK2 inh 99 (no result: H9c2 TAG inh) | GRK2 inh confirm inactive | Aptamer quench SP inactive
CCN(CCCNC(=O)Cn1ncc2c([nH]c3ccc(C)cc32)c1=O)c1cccc(C)c1	none (no result: H9c2 TAG inh) | GRK2 inh confirm inactive | Aptamer quench SP inactive
CCCn1nnc(NC(=O)/C=C/c2ccc(C(C)C)cc2)n1	none
COc1cc(C(=O)Nc2c(C(=O)O)[nH]c3ccc(C)cc23)cc(OC)c1OC	GRK2 inh 88 (no result: H9c2 TAG inh) | GRK2 inh confirm inactive | Aptamer quench SP inactive
O=C(O)[C@H](Cc1ccccc1)NC(=O)N1CCN(c2ccc(F)cc2)CC1	GRK2 inh 93.0 | GRK2 inh confirm inactive | Aptamer quench SP inactive
CCN(CC)CCN(CC)Cc1ccccc1Br	GRK2 inh 99 (no result: H9c2 TAG inh, Lipid droplet) | GRK2 inh confirm inactive | Aptamer quench SP inactive
COc1ccc(C2C3C=CCC(c4cccc(-c5ccc(C)cc5)c4)C3C(=O)N2Cc2ccccc2)cc1Cl (configuration not stated)	none (no result: H9c2 TAG inh) | GRK2 inh confirm inactive | Aptamer quench SP inactive
CCOC(=O)C1CCN(C(=O)COC(=O)Cc2ccc(Cl)cc2)CC1	none (no result: H9c2 TAG inh, Lipid droplet)
C[C@]12c3[nH]c4ccc(Cl)cc4c3CCN1C(=O)[C@@H](CC(=O)NCc1cccc(C(F)(F)F)c1)C[C@@H]2C(=O)N1CCOCC1	none (no result: Lipid droplet)
O=C1COc2cc(S(=O)(=O)CCC(=O)N3CCCCC3)c(Cl)cc2N1	none
O=C(Nc1ccc2c(c1)C(=O)OC2)c1ccc(Cl)cc1	none (no result: H9c2 TAG inh)
O=C(COc1cccc(Br)c1)Nc1ccc(N2CCOCC2)cc1N1CCOCC1	none (no result: Lipid droplet)
OCCSc1nc(N2CCOCC2)nc(N2CCOCC2)n1	none | GRK2 inh confirm inactive | Aptamer quench SP inactive
CC(C)CCn1c(=O)c2ccccc2n2c(=S)[nH]nc12	none (no result: H9c2 TAG inh)
N#CCCN1CCN(C2=NC(=O)/C(=C\c3cccs3)S2)CC1	none
Cc1ccc(S(=O)(=O)N2CCOCC2)cc1C(=O)NCc1ccccn1	none (no result: Lipid droplet)
COc1ccc(-n2nnnc2SCC(=O)NCCc2ccccc2)cc1OC	none
O=C(Cc1ccc(Br)cc1)OCC(=O)N1CCc2ccccc2C1	GRK2 inh 46.0 (no result: H9c2 TAG inh) | GRK2 confirm 2 inactive | FAM quench SP inactive
COC(=O)CNc1cccc(C(F)(F)F)c1	none
Cc1[nH]c2ccccc2c1-c1nc2ccccc2[nH]c1=O	none (no result: H9c2 TAG inh)
CCOC(=O)C1CCN(C(=O)c2cccc(S(=O)(=O)N3CCCc4ccccc43)c2)CC1	none (no result: Lipid droplet, NTR1 agonist, GRK2 inh)
CC1CCN(S(=O)(=O)c2cc(C(=O)NC3(C)CCS(=O)(=O)C3)ccc2Br)CC1 (configuration not stated)	none (no result: Lipid droplet)
O=C1OCc2ccc(NC(=O)c3sccc3Cl)cc21	GRK2 inh 73 | GRK2 inh confirm inactive | Aptamer quench SP inactive
COc1cccc(/C=N/Nc2nc(-c3cccnc3)nc3ccccc23)c1	none
CCN(CC)c1ccc(NC(=O)Cn2nnc(-c3cccc(OC)c3OC)n2)c(C)c1	GRK2 inh 95.0 (no result: H9c2 TAG inh) | GRK2 inh confirm inactive | Aptamer quench SP inactive
Cn1c(N)c(N2CCCCC2)c(=O)n(CC(=O)Nc2cccc(C#N)c2)c1=O	none (no result: Lipid droplet)
CCNc1nc(NCC)n2c(SCC(=O)Nc3ccccc3)nnc2n1	none | GRK2 confirm 2 inactive | FAM quench SP inactive
COc1ccc(/C=C/c2n[nH]c(=O)c(C#N)c2C)cc1	none (no result: H9c2 TAG inh)
COC(=O)[C@H](Cc1ccccc1)NC(=O)N1CCN(c2ccccc2)CC1	none
COc1cc(C(=O)Nc2cccc(C)c2C)ccc1OCC(=O)N1CCOCC1	none (no result: Lipid droplet)
CCCn1nnnc1NCc1c(F)cccc1Cl	GRK2 inh 100 (no result: H9c2 TAG inh) | GRK2 inh confirm inactive | Aptamer quench SP inactive
O=C(O)C1CC(c2cccc(Br)c2)=NO1 (configuration not stated)	none (no result: H9c2 TAG inh) | GRK2 confirm 2 inactive | FAM quench SP inactive
OCC[C@@H]1C[C@H](O)[C@@H](O)[C@@]2(CCCc3ccccc3O2)O1	none
Cc1c(C(=O)N2CCCCCC2)c(S(=O)(=O)Nc2ccc(F)cc2)c(C)n1C	none (no result: H9c2 TAG inh)
O=C(CNC(=O)c1ccc(Cl)cc1Cl)OCC(=O)N1CCCC1	GRK2 inh 56.0 (no result: Lipid droplet) | GRK2 inh confirm inactive | Aptamer quench SP inactive
Nc1nonc1C(=O)NCCNC(=O)c1ccc(Cl)c(Cl)c1	none (no result: H9c2 TAG inh)
O=C(Nc1ccccc1)C(=O)Nc1ccccn1	GRK2 inh 47.0 (no result: H9c2 TAG inh, Lipid droplet) | GRK2 inh confirm inactive | Aptamer quench SP inactive
